Measurements from different studies.
Target: MAP/microtubule affinity-regulating kinase 3 (MARK3, Homo sapiens, UniProt P27448)
Effect on: enzyme activity
Action: inhibitor

`NS(=O)(=O)c1ccc(CNc2ccnc(Nc3cccc(NC(=O)N4CCCC4)c3)n2)cc1` gave a remaining activity of 115% (radiometric; 1 µM).
`CC(C)(O)[C@H]1CC[C@H](Nc2ccc3ncc(-c4cccc(C(F)(F)F)c4)n3n2)CC1` gave a remaining activity of 101% (1 µM).
With `FC(F)c1nc2ccccc2n1-c1nc(N2CCOCC2)nc(N2CCOCC2)n1` the remaining activity was 94% (10 µM).
`Nc1nc(NC2CCCCC2)sc1C(=O)c1ccccc1` gave a remaining activity of 100% (10 µM).
`NS(=O)(=O)c1ccc(CNc2nc(Nc3cccc(NC(=O)N4CCCC4)c3)ncc2C2CC2)cc1` gave a remaining activity of 112% (radiometric; 1 µM).
With `COc1cc(Nc2cnc(C#N)c(O[C@H](C)CN(C)C)n2)ncc1-c1cnn(C)c1` the remaining activity was 98% (radiometric; 1 µM).
`O=C(Nc1cnn(-c2csc(C(=O)NC3COC3)c2)c1)Nc1c(F)cccc1Cl` gave a remaining activity of 99.3% (5 µM).
`CC(C)(C)c1nc2c(s1)c1nc(N)ncc1c1ccc(NS(=O)(=O)c3c(F)cccc3F)c(F)c12` has a remaining activity of 99% (radiometric; 1 µM).
With `COc1cc(Cl)c(C(=O)N[C@@H](CN[C@H]2CC[C@@H](N)CC2)Cc2ccc(C#N)cc2)cc1-c1ccc(CN[C@H](C)c2ccc(C)cc2)o1` the remaining activity was 98% (1 µM).
The remaining activity of `Cc1ccc(C(=O)Nc2ccc(CN3CCN(C)CC3)c(C(F)(F)F)c2)cc1C#Cc1cnc2cccnn12` is reported as 83% (23.5 nM).
`Cc1nn(CC(F)(F)F)cc1Nc1ncc(Br)c(NCc2ccc(S(N)(=O)=O)cc2)n1` has a remaining activity of 105% (radiometric; 1 µM).
`CC(C)(C)c1nc(-c2cccc(NS(=O)(=O)c3c(F)cccc3F)c2F)c(-c2ccnc(N)n2)s1` gave a remaining activity of 96% (radiometric; 1 µM).
`Cn1c(=O)n(-c2ccc(C(C)(C)C#N)cc2)c2c3cc(-c4cnc5ccccc5c4)ccc3ncc21` has a remaining activity of 100% (10 µM).
With `Brc1cnc(Nc2cccc(CN3CCOCC3)c2)nc1NCCc1c[nH]cn1` the remaining activity was 16% (radiometric; 1 µM).
The remaining activity of `CC(C)(C)C(=O)c1sc(NC2CCCCC2)nc1N` is reported as 112% (10 µM).
For `NS(=O)(=O)c1ccc(CNc2nc(Nc3cccc(CN4CCOCC4)c3)ncc2Br)cc1`, the remaining activity was 68% (radiometric; 1 µM).
The remaining activity of `Cc1sc(C(=O)NC2COC2)cc1-n1cc(NC(=O)Nc2c(F)cccc2Cl)cn1` is reported as 102% (10 µM).
